Assay results taken from ChEMBL document CHEMBL1212874, “Natural and semisynthetic azaphilones as a new scaffold for Hsp90 inhibitors” (Bioorg Med Chem, 2010).
Calls of active or inactive are those of the source. No cut-off for these calls is given here.

Assays:
NCI-H460 = assay: Antiproliferative activity against human NCI-H460 cells after 72 hrs; format: functional, cell-based; conditions: NCI-H460, 72 h
A-431 = assay: Antiproliferative activity against human A431 cells after 72 hrs; format: functional, cell-based; conditions: A-431, 72 h
[1] = Antiproliferative activity against human JR8 cells after 72 hrs; format: functional, cell-based; conditions: JR8, 72 h
IGROV-1 [2] = assay: Antiproliferative activity against human IGROV1 cells after 72 hrs; format: functional, cell-based; conditions: IGROV-1, 72 h
[3] = Inhibition of yeast full-length recombinant HSP90 ATPase activity expressed in Escherichia coli strain BL21(DE3) assessed as inorganic phosphate release after 3 hrs; design: species or system Saccharomyces cerevisiae
[4] = Binding affinity to HSP90 after 4 hrs by fluorescence polarization assay
Heat shock protein HSP90 [5] = molecular target: T1, Heat shock protein HSP90 (Homo sapiens, UniProt P07900+P08238); assay: Inhibition of HSP90 in human A431 cells assessed as down-regulation of Raf-1 protein at IC80 concentration after 24 hrs by immunoblotting; format: cell-based; conditions: A-431
Outline: (§1)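 Cells seeded at 100,000 cells/mL, treated 24 h later for 24 h at the equitoxic IC80 concentration given per compound and cell line. Whole-cell extracts (40 µg) run on SDS-PAGE and immunoblotted. Actin was the loading control, and tubulin the loading control for EGFR.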

Heat shock protein HSP90 [6] = molecular target: T1, Heat shock protein HSP90; assay: Inhibition of HSP90 in human A431 cells assessed as down-regulation of survivin protein at IC80 concentration after 24 hrs by immunoblotting; format: cell-based; conditions: A-431; outline: as §1
Heat shock protein HSP90 [7] = molecular target: T1, Heat shock protein HSP90; assay: Inhibition of HSP90 in human A431 cells assessed as down-regulation of Cdk4 protein at IC80 concentration after 24 hrs by immunoblotting; format: cell-based; conditions: A-431; outline: as §1
Heat shock protein HSP90 [8] = molecular target: T1, Heat shock protein HSP90; assay: Inhibition of HSP90 in human A431 cells assessed as down-regulation of Akt protein at IC80 concentration after 24 hrs by immunoblotting; format: cell-based; conditions: A-431; outline: as §1
Heat shock protein HSP90 [9] = molecular target: T1, Heat shock protein HSP90; assay: Inhibition of HSP90 in human A431 cells assessed as down-regulation of EGFR protein at IC80 concentration after 24 hrs by immunoblotting; format: cell-based; conditions: A-431; outline: as §1
Heat shock protein HSP90 [10] = molecular target: T1, Heat shock protein HSP90; assay: Inhibition of HSP90 in human JR8 cells assessed as down-regulation of Raf-1 protein at IC80 concentration after 24 hrs by immunoblotting; format: cell-based; outline: as §1
Heat shock protein HSP90 [11] = molecular target: T1, Heat shock protein HSP90; assay: Inhibition of HSP90 in human JR8 cells assessed as down-regulation of survivin protein at IC80 concentration after 24 hrs by immunoblotting; format: cell-based; outline: as §1
Heat shock protein HSP90 [12] = molecular target: T1, Heat shock protein HSP90; assay: Inhibition of HSP90 in human JR8 cells assessed as down-regulation of Cdk4 protein at IC80 concentration after 24 hrs by immunoblotting; format: cell-based; outline: as §1
Heat shock protein HSP90 [13] = molecular target: T1, Heat shock protein HSP90; assay: Inhibition of HSP90 in human JR8 cells assessed as down-regulation of Akt protein at IC80 concentration after 24 hrs by immunoblotting; format: cell-based; outline: as §1
Heat shock protein HSP90 [14] = molecular target: T1, Heat shock protein HSP90; assay: Inhibition of HSP90 in human JR8 cells assessed as down-regulation of EGFR protein at IC80 concentration after 24 hrs by immunoblotting; format: cell-based; outline: as §1
Heat shock protein HSP90 [15] = molecular target: T1, Heat shock protein HSP90; assay: Inhibition of HSP90 in human IGROV1 cells assessed as down-regulation of Raf-1 protein at IC80 concentration after 24 hrs by immunoblotting; format: cell-based; conditions: IGROV-1; outline: as §1
Heat shock protein HSP90 [16] = molecular target: T1, Heat shock protein HSP90; assay: Inhibition of HSP90 in human IGROV1 cells assessed as down-regulation of survivin protein at IC80 concentration after 24 hrs by immunoblotting; format: cell-based; conditions: IGROV-1; outline: as §1
Heat shock protein HSP90 [17] = molecular target: T1, Heat shock protein HSP90; assay: Inhibition of HSP90 in human IGROV1 cells assessed as down-regulation of Cdk4 protein at IC80 concentration after 24 hrs by immunoblotting; format: cell-based; conditions: IGROV-1; outline: as §1
Heat shock protein HSP90 [18] = molecular target: T1, Heat shock protein HSP90; assay: Inhibition of HSP90 in human IGROV1 cells assessed as down-regulation of Akt protein at IC80 concentration after 24 hrs by immunoblotting; format: cell-based; conditions: IGROV-1; outline: as §1
Heat shock protein HSP90 [19] = molecular target: T1, Heat shock protein HSP90; assay: Inhibition of HSP90 in human A431 cells expressing p53 mutant assessed as down-regulation of p53 protein at IC80 concentration after 24 hrs by immunoblotting; format: cell-based; conditions: A-431; outline: as §1
Heat shock protein HSP90 [20] = molecular target: T1, Heat shock protein HSP90; assay: Inhibition of HSP90 in human A431 cells assessed as up-regulation of HSP70 protein at IC80 concentration after 24 hrs by immunoblotting; format: cell-based; conditions: A-431; outline: as §1
Heat shock protein HSP90 [21] = molecular target: T1, Heat shock protein HSP90; assay: Inhibition of HSP90 in human A431 cells assessed as reduction of Raf-1/Hsp90 precipitation at IC80 concentration after 4 hrs by co-immunoprecipitation analysis; format: cell-based; conditions: A-431
Heat shock protein HSP90 [22] = molecular target: T1, Heat shock protein HSP90; assay: Inhibition of HSP90 in human A431 cells assessed as reduction of Hsp70/Hsp90 precipitation at IC80 concentration after 4 hrs by co-immunoprecipitation analysis; format: cell-based; conditions: A-431
IGROV-1 [23] = assay: Induction of apoptosis in human IGROV1 cells assessed as PARP1 cleavage at 11 uM after 48 hrs by Western blotting; format: functional, cell-based
Outline: (§2)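 IGROV-1 cells treated with 11 µM compound for 24 or 48 h. Cells rinsed with ice-cold PBS containing 0.1 mM orthovanadate and lysed in hot sample buffer. 40 µg of total extract run on SDS-PAGE and blotted onto nitrocellulose. Probed for cleaved caspase-3 and PARP-1.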

IGROV-1 [24] = assay: Induction of apoptosis in human IGROV1 cells assessed as activation of caspase 3 at 11 uM after 48 hrs by Western blotting; format: functional, cell-based; outline: as §2
IGROV-1 [25] = assay: Antitumor activity against human IGROV1 cells xenografted in athymic Swiss nude mouse assessed as increase of mouse survival at 25 mg/kg, ip administered qd for 4 days/week for 2 weeks; format: functional, organism-based; design: dose 25 mg/kg
Outline: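 Female athymic Swiss nude mice, 8–10 weeks old. IGROV-1 ovarian carcinoma was serially passaged ip as ascites, and 2.5 × 10^6 cells in 0.2 mL saline were injected ip. Dosing ip at 25 mg/kg daily, 4 days/week for 2 weeks, began the day after implant. End point was median survival time, reported as T/C% (treated/control MST × 100).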

Heat shock protein HSP90 [26] = molecular target: T1, Heat shock protein HSP90; assay: Inhibition of HSP90 in human A431 cells assessed as down-regulation of Akt protein after 24 hrs by immunoblotting; format: cell-based; conditions: a-431; outline: as §1
Heat shock protein HSP90 [27] = molecular target: T1, Heat shock protein HSP90; assay: Inhibition of HSP90 in human A431 cells assessed as down-regulation of EGFR protein after 24 hrs by immunoblotting; format: cell-based; conditions: a-431; outline: as §1
Heat shock protein HSP90 [28] = molecular target: T1, Heat shock protein HSP90; assay: Inhibition of HSP90 in human A431 cells assessed as down-regulation of Cdk4 protein after 24 hrs by immunoblotting; format: cell-based; conditions: a-431; outline: as §1
Heat shock protein HSP90 [29] = molecular target: T1, Heat shock protein HSP90; assay: Inhibition of HSP90 in human A431 cells assessed as down-regulation of survivin protein after 24 hrs by immunoblotting; format: cell-based; conditions: a-431; outline: as §1
[30] = Binding affinity to HSP90 by surface plasmon resonance analysis
Heat shock protein HSP90 [31] = molecular target: T1, Heat shock protein HSP90; assay: Inhibition of HSP90 in human A431 cells assessed as reduction of Raf-1/Hsp90 precipitation at 11 uM after 4 hrs by co-immunoprecipitation analysis; conditions: A-431
Heat shock protein HSP90 [32] = molecular target: T1, Heat shock protein HSP90; assay: Inhibition of HSP90 in human A431 cells assessed as reduction of Hsp70/Hsp90 precipitation at 11 uM after 4 hrs by co-immunoprecipitation analysis; conditions: A-431

IC50 (NCI-H460): 50 µM | IC50 (A-431): 5.53 µM | IC50 [3]: 9.87 µM | IC50 [4]: 61.7 µM | inhibition (Heat shock protein HSP90 [5]): Active | inhibition (Heat shock protein HSP90 [7]): Active | inhibition (Heat shock protein HSP90 [8]): Active | inhibition (Heat shock protein HSP90 [9]): Active | Raf-1 protein down-regulation (Heat shock protein HSP90 [10]): Active | inhibition (Heat shock protein HSP90 [12]): Active | inhibition (Heat shock protein HSP90 [13]): Active | inhibition (Heat shock protein HSP90 [14]): Active | inhibition (Heat shock protein HSP90 [15]): Active | inhibition (Heat shock protein HSP90 [17]): Active | inhibition (Heat shock protein HSP90 [18]): Active | inhibition (Heat shock protein HSP90 [19]): Active | inhibition (Heat shock protein HSP90 [20]): inactive | inhibition (Heat shock protein HSP90 [21]): Active | inhibition (Heat shock protein HSP90 [22]): Active | EC50 (Heat shock protein HSP90 [26]): 16.8 µM | EC50 (Heat shock protein HSP90 [27]): 11 µM | EC50 (Heat shock protein HSP90 [28]): 8.49 µM | Kd [30]: 0.0013 µM | inhibition (Heat shock protein HSP90 [31]): Active | inhibition (Heat shock protein HSP90 [32]): Active
Compound: CCC(C)/C=C/C=C/C=C/C(=O)/C=C(\O)C1=C2C=C3CC(CO)OC=C3C(=O)[C@]2(C)OC1=O (stereo not given in full) [BULGARIALACTONE B]
IC80 (A-431): 11 µM | IC50 [1]: 6.42 µM | IC50 (IGROV-1 [2]): 4.65 µM | inhibition (Heat shock protein HSP90 [6]): Active | inhibition (Heat shock protein HSP90 [11]): Active | inhibition (Heat shock protein HSP90 [16]): Active | inhibition (IGROV-1 [23]): Active | inhibition (IGROV-1 [24]): Active | Activity (IGROV-1 [25]): Active | EC50 (Heat shock protein HSP90 [29]): 11 µM
